Data set [1] can be described thus: Binding affinity to MLXBIR3SG domain by fluorescence polarization competitive assay. A general note: Polarisation of emitted light reports the rotation of a fluorescent probe.
Data set [2] addresses E3 ubiquitin-protein ligase XIAP (Homo sapiens, UniProt P98170). Nature of the data set: Binding affinity to XIAP-BIR3 domain by fluorescence polarization competitive assay.
In data set [3] the test system is HMEC. Nature of the data set: Cytotoxicity against HMEC cells assessed as cell viability after 3 to 4 days. The following applies: Homo sapiens.
The test system of data set [4] is HMEC. The data set can be described thus: Induction of apoptosis in HMEC cells assessed as caspase 3/7 activation after 3 to 24 hrs. Particulars: Homo sapiens.
In data set [5] the test system is MDA-MB-231. The data set can be described thus: Cytotoxicity against human MDA-MB-231 cells assessed as cell viability after 3 to 4 days.
Data set [6] in a line: Half life in mouse at 25 mg/kg, po. In kind it is ADME, organism-based. Details: dose 25 mg/kg, route oral. The following applies: in vivo.
A short description of data set [7]: Cmax in mouse at 25 mg/kg, po. The following applies: in vivo. In kind it is ADME, organism-based. Details: dose 25 mg/kg, route oral.
Data set [8] has as its system BT-549. Nature of the data set: Induction of apoptosis in human BT549 cells assessed as caspase 3/7 activation after 3 to 24 hrs.
Data set [9] is described as follows: AUC in mouse at 25 mg/kg, po. Particulars: plasma. In kind it is ADME, organism-based. Details: dose 25 mg/kg, route oral.
Data set [10] deals with MDA-MB-231. Nature of the data set: Induction of apoptosis in human MDA-MB-231 cells assessed as caspase 3/7 activation after 3 to 24 hrs.
Data set [11] concerns MDA-MB-231. The data set can be described thus: Induction of cIAP1 degradation in human MDA-MB-231 cells after 1 hr by Western blot. It is filed as functional, cell-based. The method, boiled down:
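MDA-MB-231 cells treated 1 h with a range of compound concentrations. Western blot probed with goat anti-c-IAP1, with mouse monoclonal anti-β-tubulin as loading control.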

In data set [12] the test system is MDA-MB-231. Nature of the data set: Antitumor activity against human MDA-MB-231 cells xenografted in mouse assessed as increase in median time for tumor progression at 50 mg/kg/day, po. In kind it is functional, organism-based. The gist of the method: (§1)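 Female 8-week-old C.B-17 SCID.bg mice inoculated subcutaneously in the upper right flank with 1 × 10⁷ GFP-expressing MDA-MB-231-X1.1 cells. Once-daily oral gavage of vehicle or compound at 50 (mg/kg)/day began at tumors of ~200 mm³ (~1.5 weeks after inoculation), n = 14 per group. Caliper tumor volume V = 0.5ab². Progression defined as a 6-fold volume increase from day 0; body weight monitored.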
A general note: Xenograft models place foreign cells or tissue in a host animal.

For data set [13], the system named is Mus musculus. The data set can be described thus: Toxicity in mouse bearing human MDA-MB-231 cells assessed as change in body weight at 50 mg/kg/day, po. Details: route oral. The following applies: in vivo. It is filed as organism-based. The method, boiled down: as §1

Activity calls are given as the source filed them.

Experimental findings from ChEMBL document CHEMBL1152772, “Orally bioavailable antagonists of inhibitor of apoptosis proteins based on an azabicyclooctane scaffold” (J Med Chem, 2009) are described below.

Chain of E3 ubiquitin-protein ligase XIAP (P98170 whole entry, the tested form may be a part): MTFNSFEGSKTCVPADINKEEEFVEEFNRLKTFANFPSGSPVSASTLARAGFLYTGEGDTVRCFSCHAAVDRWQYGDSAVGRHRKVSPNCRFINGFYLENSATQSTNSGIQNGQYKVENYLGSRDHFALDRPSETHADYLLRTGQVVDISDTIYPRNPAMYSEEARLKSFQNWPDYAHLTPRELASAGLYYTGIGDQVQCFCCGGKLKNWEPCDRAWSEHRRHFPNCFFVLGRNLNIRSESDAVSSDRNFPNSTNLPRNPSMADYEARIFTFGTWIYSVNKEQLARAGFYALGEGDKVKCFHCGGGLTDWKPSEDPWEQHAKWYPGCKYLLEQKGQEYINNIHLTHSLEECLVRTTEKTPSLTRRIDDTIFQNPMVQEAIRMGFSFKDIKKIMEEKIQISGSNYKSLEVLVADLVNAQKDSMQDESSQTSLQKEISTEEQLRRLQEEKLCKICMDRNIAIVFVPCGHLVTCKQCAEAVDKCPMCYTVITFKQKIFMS

Consider `CN[C@@H](C)C(=O)N[C@H](C(=O)N1CCC[C@H]1CNC(=O)C(c1ccccc1)c1ccccc1)C(C)(C)C`, for which the Ki (in general, the equilibrium dissociation constant of an inhibitor or competing ligand from its target) came out at 290 nM in data set [1] and 3000 nM in data set [2].

For the compound `CN[C@@H](C)C(=O)N[C@H](C(=O)N1CC[C@H]2CC[C@H](NC(=O)C3COc4ccccc43)[C@H]21)C(C)(C)C` (some centres undefined), the Ki in data set [1] amounted to 1500 nM; in [2] it was 1300 nM.

Turning to `CN[C@@H](C)C(=O)N[C@H](C(=O)N1CC[C@H]2CC[C@H](NC(=O)c3coc4ccccc34)[C@H]21)C(C)(C)C`, the Ki came to 440 nM in [1] and 640 nM in [2].

Take `CN[C@@H](C)C(=O)N[C@H](C(=O)N1CC[C@H]2CC[C@H](NC(=O)c3c(OC)ccc4ccccc34)[C@H]21)C(C)(C)C`: the Ki in [1] and in data set [2] was 110 nM in each case.

`CN[C@@H](C)C(=O)N[C@H](C(=O)N1CC[C@H]2CC[C@H](NC(=O)C(c3ccccc3)c3ccccc3)[C@H]21)C(C)(C)C`: the EC50 (in general, the concentration needed to bring the measured effect to its halfway point) in [3] was > 10000 nM; in [4], > 10000 nM; in data set [5], 9640 nM; in [8] it was 1810 nM; in data set [10], 3590 nM. Besides, the half-life (as a rule, the time in which the quantity being followed falls by half) in data set [6] was 1.5 h. In data set [7], the Cmax (in general, the peak of the concentration-time curve) was determined as 5 µM. Besides, the AUC – broadly, concentration integrated over time – in data set [9] was 16 µM·h.

Consider `CN[C@@H](C)C(=O)N[C@H](C(=O)N1CC[C@H]2CC[C@H](NC(=O)c3ccc4ccccc4c3)[C@H]21)C(C)(C)C`, for which the EC50 in [3] is > 10000 nM; in [4] it was > 10000 nM; in data set [5], 3290 nM; in data set [8], 190 nM; in data set [10] it was 1320 nM.

In the case of `CN[C@@H](C)C(=O)N[C@H](C(=O)N1CC[C@H]2CC[C@H](NC(=O)c3ccc4[nH]nnc4c3)[C@H]21)C(C)(C)C`, the Ki in [1] is 260 nM; in data set [2], 1500 nM.

For `CN[C@@H](C)C(=O)N[C@H](C(=O)N1CC[C@H]2CC[C@H](NC(=O)c3ccc(C)c4ccccc34)[C@H]21)C(C)(C)C`, the inhibition constant Ki was 63 nM in data set [1] and 190 nM in [2]. The EC50 in data set [3] is > 10000 nM; in data set [4], > 10000 nM; in data set [5], 3120 nM; in data set [8] it was 1450 nM; in data set [10], 1580 nM.

Regarding `CN[C@@H](C)C(=O)N[C@H](C(=O)N1CC[C@H]2CC[C@H](NC(=O)c3cccc4ccccc34)[C@H]21)C(C)(C)C`, the EC50 in data set [3] was > 10000 nM; in data set [4], > 10000 nM; in data set [5], 980 nM; in data set [8] it was 470 nM; in data set [10] it was 490 nM. Besides, the result in [11] and in data set [12] was Active. Moreover, the Activity result in data set [13] was “Non-toxic”. The half-life in [6] was 1.3 h. Besides, the concentration in data set [7] peaked (Cmax) at 3.6 µM. In data set [9], this compound came in with an AUC of 5 µM·h.

As to `CN[C@@H](C)C(=O)N[C@H](C(=O)N1CC[C@H]2CC[C@H](NC(=O)N3CCc4ccccc43)[C@H]21)C(C)(C)C`, the Ki worked out at 1900 nM in data set [1] and 1500 nM in data set [2].

As to `CN[C@@H](C)C(=O)N[C@H](C(=O)N1CC[C@H]2CC[C@H](NC(=O)c3ccc4c(c3)OCO4)[C@H]21)C(C)(C)C`, the Ki worked out at 1300 nM in [1] and 1800 nM in data set [2].

Regarding `CN[C@@H](C)C(=O)N[C@H](C(=O)N1CCC[C@H]1CNC(=O)c1cccc2ccccc12)C(C)(C)C`, the Ki in data set [1] is 780 nM; in data set [2] it was 1600 nM.

As to `CN[C@@H](C)C(=O)N[C@H](C(=O)N1CC[C@H]2CC[C@H](NC(=O)c3ccc(F)c4ccccc34)[C@H]21)C(C)(C)C`, the EC50 is > 10000 nM in data set [3]; > 10000 nM in data set [4]; 10200 nM in data set [5]; 4070 nM in [8]; 4450 nM in data set [10].

In the case of `CN[C@@H](C)C(=O)N[C@H](C(=O)N1CC[C@H]2CC[C@H](NC(=O)c3csc4ccccc34)[C@H]21)C(C)(C)C`, the results for the Ki in data set [1] and in [2] were 110 nM and 160 nM, respectively.
